Consider one compound from PMC4019989 (Clinical cancer research : an official journal of the …, 2009).

Molecules are shown by their SMILES.

Series [1] has as its system primary acute myeloid leukemia blasts. The settings on record: tested at nanomolar levels (0.1-100 nmol/L); cited from earlier work.
A short description of the next series: Plasma pharmacokinetics. It counts as in vivo, human. The settings on record: for AUCinf, Mean: included C0; for AUClast, Mean: includes C0; for half-life / C0 / Cmax / Tmax / clearance: human, plasma, iv. An outline of the steps: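 Drug went in as an i.v. push over 1–2 min. Cycle 1 blood was drawn predose and at 5, 15, 30 min and 1, 2, 4 h postdose, plus predose and 30 min postdose on cycle 1 day 5 and day 1 of cycles 2 and 3. Plasma was assayed by validated LC/MS (lower limit of detection 0.10 μg/mL). Parameters came from pharmacokinetic analysis and modelling.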

Where [2] appears, read: 11 mg/m^2 i.v. push, n = 2, plasma.
[3] abbreviates: 15 mg/m^2 i.v. push, n = 5, plasma.
Where [4] appears, read: 20 mg/m^2 i.v. push, n = 4, plasma.

Usually half-life stands for the time needed for the level to fall by half in the phase considered. Low values mean rapid decline, high ones slow decline. The Cmax is the highest concentration seen after dosing. As usually defined, the Tmax is the time at which the peak concentration occurs. What is called clearance is a measure of how efficiently the substance is removed, as volume per time. Consider `CC(C)C[C@H](NC(=O)[C@H](CCc1ccccc1)NC(=O)CN1CCOCC1)C(=O)N[C@@H](Cc1ccccc1)C(=O)N[C@@H](CC(C)C)C(=O)[C@@]1(C)CO1` [carfilzomib], for which, in series [1], the “autocrine- and cytokine-dependent proliferation” value was “inhibited autocrine- and cytokine-dependent proliferation”. For the same compound, the entries for the “AUCinf, Mean” value in “Plasma pharmacokinetics” (setting [2]), in the series “Plasma pharmacokinetics” (setting [3]) and in the series “Plasma pharmacokinetics” (setting [4]) were 4,463 g·mL/h, 9,760 g·mL/h and 23,660 g·mL/h, respectively. Also, the figures for the “AUClast, Mean” value in the series “Plasma pharmacokinetics” (setting [2]), in “Plasma pharmacokinetics” (setting [3]) and in “Plasma pharmacokinetics” (setting [4]) were 4,457 ng·mL/h, 9,728 ng·mL/h and 23,123 ng·mL/h, respectively. Further, the half-life in the series “Plasma pharmacokinetics” is less than 30 min; in the series “Plasma pharmacokinetics” (11 mg/m2), 25.3 min; in “Plasma pharmacokinetics” (15 mg/m2), 28.9 min; in the series “Plasma pharmacokinetics” (20 mg/m2) it was 17.1 min. Besides, the C0 is 762 ng/mL in the series “Plasma pharmacokinetics” (11 mg/m2), 2120 ng/mL in the series “Plasma pharmacokinetics” (15 mg/m2) and 5450 ng/mL in “Plasma pharmacokinetics” (20 mg/m2). Moreover, the Cmax worked out at 90.2 ng/mL in the series “Plasma pharmacokinetics” (11 mg/m2), 326 ng/mL in “Plasma pharmacokinetics” (15 mg/m2) and 683 ng/mL in the series “Plasma pharmacokinetics” (20 mg/m2). Moreover, the time to peak (Tmax) was 9 min in “Plasma pharmacokinetics” (11 mg/m2), 5.8 min in the series “Plasma pharmacokinetics” (15 mg/m2) and 6 min in the series “Plasma pharmacokinetics” (20 mg/m2). Also, the figures for the clearance in “Plasma pharmacokinetics” (11 mg/m2), in “Plasma pharmacokinetics” (15 mg/m2) and in the series “Plasma pharmacokinetics” (20 mg/m2) were 5060 mL/min, 7050 mL/min and 4130 mL/min, respectively. In the series “Plasma pharmacokinetics” (patients, i.v. push), the “clearance (in words)” value is reported as “higher than liver blood flow”.
